For data set [1], the target named is T1, Nitric oxide synthase, inducible (Mus musculus, UniProt P29477).
T1 sequence (P29477 whole entry): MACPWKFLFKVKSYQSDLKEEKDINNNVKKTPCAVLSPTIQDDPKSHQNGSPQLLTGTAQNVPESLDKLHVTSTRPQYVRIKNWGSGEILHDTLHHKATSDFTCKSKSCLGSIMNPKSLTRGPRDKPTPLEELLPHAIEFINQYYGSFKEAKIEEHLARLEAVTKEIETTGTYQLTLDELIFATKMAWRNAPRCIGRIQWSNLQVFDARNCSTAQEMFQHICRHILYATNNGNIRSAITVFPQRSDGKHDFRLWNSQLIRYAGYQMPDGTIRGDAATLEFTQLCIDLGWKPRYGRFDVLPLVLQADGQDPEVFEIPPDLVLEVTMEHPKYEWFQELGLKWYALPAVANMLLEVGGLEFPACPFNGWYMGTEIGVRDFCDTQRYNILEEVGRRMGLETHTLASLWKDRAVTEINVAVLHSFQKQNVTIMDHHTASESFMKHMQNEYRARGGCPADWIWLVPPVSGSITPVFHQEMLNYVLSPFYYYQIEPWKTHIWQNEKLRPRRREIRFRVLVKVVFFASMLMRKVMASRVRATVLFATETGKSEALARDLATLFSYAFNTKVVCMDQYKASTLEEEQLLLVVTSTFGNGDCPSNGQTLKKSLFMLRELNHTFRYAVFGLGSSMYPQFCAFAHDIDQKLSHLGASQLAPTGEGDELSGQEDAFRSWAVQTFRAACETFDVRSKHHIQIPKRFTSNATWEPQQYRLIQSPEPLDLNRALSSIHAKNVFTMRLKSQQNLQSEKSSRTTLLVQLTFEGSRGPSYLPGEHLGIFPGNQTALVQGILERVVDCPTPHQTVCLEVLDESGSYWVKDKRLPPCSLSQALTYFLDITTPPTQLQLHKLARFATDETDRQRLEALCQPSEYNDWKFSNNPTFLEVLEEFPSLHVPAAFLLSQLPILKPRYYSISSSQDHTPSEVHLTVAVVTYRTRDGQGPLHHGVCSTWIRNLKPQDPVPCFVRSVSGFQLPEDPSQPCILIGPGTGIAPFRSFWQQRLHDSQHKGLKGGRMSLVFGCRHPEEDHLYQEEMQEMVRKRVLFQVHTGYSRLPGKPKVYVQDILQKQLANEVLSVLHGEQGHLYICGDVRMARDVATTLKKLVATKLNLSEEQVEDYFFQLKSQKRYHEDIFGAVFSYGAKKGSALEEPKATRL
Nature of the data set: Inhibition of mouse iNOS expressed in HEK293 cells assessed as NO production in by transient transfection assay. It counts as cell-based. In a few lines:
(§1)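 HEK293 cells grown to ~70% confluence in DMEM/10% FBS with pen/strep. Cells transiently transfected with 10 µg human or murine iNOS plasmid (Fugene 6), 4 h at 37 °C, 10% CO2. Trypsinized, plated at 5 × 10⁵ cells/mL and dosed at once; 1400W 100 µM final as positive control. After 18 h, NO read as DAN fluorescence (10 µg/mL, 20 min RT, then NaOH). EC50 from 3 runs, 10-point curves, n = 8/point.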

In the next data set the target is Cytochrome P450 3A4 (Homo sapiens, UniProt P08684). Nature of the data set: Inhibition of CYP3A4. It counts as ADME.
The next data set deals with Nitric oxide synthase 1 (Homo sapiens, UniProt P29475). Nature of the data set: Inhibition of human nNOS expressed in HEK293 cells assessed as NO production by transient transfection assay. It counts as cell-based.
A short description of data set [2]: Drug level in LPS-challenged BALB/c mouse plasma at 30 mg/kg, po after 6 hrs. Type of data set: ADME, organism-based. Set-up: dose 30 mg/kg, route oral. A digest of the protocol: (§2)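 Male Balb/c mice were dosed by oral gavage (90% PEG/5% Tween 80/5% PVP + 90% CMC (0.5% w/v)) at t = 0 h, 30 mg/kg for single-dose lines. LPS 10 mg/kg ip in 0.9% NaCl followed immediately. At 6 h, EDTA plasma was taken for nitrate and drug levels. Nitrate reduction is relative to vehicle; ED50 came from full oral dose-response.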

A further data set has as its target T2, Cytochrome P450 1A2 (Homo sapiens, UniProt P05177).
T2 sequence (P05177 whole entry): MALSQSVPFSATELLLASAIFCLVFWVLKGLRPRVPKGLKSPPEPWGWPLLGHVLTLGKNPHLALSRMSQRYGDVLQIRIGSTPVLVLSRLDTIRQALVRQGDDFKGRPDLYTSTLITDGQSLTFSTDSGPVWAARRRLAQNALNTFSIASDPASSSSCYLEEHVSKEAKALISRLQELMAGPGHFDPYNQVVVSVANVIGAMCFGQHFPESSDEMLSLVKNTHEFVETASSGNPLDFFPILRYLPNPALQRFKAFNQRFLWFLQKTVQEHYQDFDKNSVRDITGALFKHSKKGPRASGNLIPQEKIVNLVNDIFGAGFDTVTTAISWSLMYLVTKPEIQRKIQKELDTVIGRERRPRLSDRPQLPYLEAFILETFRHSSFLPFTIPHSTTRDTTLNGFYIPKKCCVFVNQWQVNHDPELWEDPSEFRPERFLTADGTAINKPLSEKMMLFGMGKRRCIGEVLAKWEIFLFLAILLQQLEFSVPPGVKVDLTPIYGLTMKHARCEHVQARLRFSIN
Briefly: Inhibition of CYP1A2. Type of data set: ADME.

Another data set has as its target Cytochrome P450 2C19 (Homo sapiens, UniProt P33261). Nature of the data set: Inhibition of CYP2C19. It counts as ADME.
Data set [3] concerns the target Nitric oxide synthase, inducible (Homo sapiens, UniProt P35228). Briefly: Inhibition of human iNOS expressed in HEK293 cells assessed as NO production by transient transfection assay. It counts as cell-based. In a few lines: as §1
In the next data set the test system is Mus musculus. Briefly: Reduction of plasma nitrate level in LPS-challenged BALB/c mouse at 30 mg/kg, po. It counts as functional. Set-up: scale not given: the % may be the effect or the level left. A digest of the protocol:
as §2

Cytochrome P450 2C19, sequence (P33261 whole entry): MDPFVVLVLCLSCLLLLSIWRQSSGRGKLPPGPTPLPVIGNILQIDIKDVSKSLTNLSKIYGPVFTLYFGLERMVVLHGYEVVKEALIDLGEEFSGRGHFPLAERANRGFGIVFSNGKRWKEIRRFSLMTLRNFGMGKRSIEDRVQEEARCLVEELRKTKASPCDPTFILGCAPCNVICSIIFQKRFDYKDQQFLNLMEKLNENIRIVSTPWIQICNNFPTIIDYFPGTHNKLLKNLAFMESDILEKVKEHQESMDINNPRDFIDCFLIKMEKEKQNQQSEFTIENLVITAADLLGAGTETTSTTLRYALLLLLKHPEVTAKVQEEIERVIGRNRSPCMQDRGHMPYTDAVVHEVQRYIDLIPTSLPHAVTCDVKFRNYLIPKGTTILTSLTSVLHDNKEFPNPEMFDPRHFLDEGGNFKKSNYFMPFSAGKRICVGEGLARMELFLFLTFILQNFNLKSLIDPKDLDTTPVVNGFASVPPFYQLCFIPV
Nitric oxide synthase, inducible (Homo sapiens, UniProt P35228), sequence (P35228 whole entry): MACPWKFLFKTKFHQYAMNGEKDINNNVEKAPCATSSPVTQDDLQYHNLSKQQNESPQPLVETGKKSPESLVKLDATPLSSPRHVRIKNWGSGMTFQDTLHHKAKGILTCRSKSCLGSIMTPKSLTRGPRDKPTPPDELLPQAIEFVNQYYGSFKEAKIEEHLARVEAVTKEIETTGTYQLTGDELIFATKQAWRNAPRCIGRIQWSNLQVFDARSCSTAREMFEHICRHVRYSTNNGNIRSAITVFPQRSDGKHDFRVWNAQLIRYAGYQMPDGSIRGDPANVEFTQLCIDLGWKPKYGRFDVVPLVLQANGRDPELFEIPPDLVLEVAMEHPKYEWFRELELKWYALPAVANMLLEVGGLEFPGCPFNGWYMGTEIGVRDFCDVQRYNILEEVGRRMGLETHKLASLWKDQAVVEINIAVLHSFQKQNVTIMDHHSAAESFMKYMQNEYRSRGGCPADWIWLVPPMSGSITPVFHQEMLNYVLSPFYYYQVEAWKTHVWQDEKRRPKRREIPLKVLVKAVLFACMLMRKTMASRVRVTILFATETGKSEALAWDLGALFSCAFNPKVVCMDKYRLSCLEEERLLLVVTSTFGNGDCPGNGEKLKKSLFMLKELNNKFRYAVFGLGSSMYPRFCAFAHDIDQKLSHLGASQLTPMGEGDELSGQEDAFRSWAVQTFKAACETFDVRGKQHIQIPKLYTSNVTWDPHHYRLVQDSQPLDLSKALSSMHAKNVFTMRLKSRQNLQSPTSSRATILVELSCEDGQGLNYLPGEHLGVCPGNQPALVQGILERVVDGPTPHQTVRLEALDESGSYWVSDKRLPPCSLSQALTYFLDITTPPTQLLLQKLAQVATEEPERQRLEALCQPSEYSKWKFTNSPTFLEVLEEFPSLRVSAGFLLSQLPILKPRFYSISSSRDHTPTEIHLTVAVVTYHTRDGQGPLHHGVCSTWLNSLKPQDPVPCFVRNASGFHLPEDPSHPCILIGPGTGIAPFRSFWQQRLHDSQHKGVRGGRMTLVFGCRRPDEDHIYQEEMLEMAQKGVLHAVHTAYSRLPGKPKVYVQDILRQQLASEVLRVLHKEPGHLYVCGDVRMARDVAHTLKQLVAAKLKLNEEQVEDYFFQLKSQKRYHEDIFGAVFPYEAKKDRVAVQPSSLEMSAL
Cytochrome P450 3A4, sequence (P08684 whole entry): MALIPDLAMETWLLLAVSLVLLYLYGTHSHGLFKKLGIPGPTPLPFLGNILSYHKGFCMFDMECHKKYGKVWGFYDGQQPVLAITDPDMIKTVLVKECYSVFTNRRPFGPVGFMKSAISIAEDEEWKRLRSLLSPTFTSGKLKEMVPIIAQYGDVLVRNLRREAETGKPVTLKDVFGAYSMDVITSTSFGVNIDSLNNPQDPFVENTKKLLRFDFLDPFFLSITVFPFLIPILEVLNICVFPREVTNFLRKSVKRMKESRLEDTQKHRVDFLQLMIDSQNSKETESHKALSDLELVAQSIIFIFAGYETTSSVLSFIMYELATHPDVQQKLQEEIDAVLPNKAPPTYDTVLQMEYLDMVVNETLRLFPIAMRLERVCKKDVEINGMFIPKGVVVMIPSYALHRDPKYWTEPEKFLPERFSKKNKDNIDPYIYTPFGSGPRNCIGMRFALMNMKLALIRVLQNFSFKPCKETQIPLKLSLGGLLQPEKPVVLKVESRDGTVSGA
Nitric oxide synthase 1, sequence (P29475 whole entry): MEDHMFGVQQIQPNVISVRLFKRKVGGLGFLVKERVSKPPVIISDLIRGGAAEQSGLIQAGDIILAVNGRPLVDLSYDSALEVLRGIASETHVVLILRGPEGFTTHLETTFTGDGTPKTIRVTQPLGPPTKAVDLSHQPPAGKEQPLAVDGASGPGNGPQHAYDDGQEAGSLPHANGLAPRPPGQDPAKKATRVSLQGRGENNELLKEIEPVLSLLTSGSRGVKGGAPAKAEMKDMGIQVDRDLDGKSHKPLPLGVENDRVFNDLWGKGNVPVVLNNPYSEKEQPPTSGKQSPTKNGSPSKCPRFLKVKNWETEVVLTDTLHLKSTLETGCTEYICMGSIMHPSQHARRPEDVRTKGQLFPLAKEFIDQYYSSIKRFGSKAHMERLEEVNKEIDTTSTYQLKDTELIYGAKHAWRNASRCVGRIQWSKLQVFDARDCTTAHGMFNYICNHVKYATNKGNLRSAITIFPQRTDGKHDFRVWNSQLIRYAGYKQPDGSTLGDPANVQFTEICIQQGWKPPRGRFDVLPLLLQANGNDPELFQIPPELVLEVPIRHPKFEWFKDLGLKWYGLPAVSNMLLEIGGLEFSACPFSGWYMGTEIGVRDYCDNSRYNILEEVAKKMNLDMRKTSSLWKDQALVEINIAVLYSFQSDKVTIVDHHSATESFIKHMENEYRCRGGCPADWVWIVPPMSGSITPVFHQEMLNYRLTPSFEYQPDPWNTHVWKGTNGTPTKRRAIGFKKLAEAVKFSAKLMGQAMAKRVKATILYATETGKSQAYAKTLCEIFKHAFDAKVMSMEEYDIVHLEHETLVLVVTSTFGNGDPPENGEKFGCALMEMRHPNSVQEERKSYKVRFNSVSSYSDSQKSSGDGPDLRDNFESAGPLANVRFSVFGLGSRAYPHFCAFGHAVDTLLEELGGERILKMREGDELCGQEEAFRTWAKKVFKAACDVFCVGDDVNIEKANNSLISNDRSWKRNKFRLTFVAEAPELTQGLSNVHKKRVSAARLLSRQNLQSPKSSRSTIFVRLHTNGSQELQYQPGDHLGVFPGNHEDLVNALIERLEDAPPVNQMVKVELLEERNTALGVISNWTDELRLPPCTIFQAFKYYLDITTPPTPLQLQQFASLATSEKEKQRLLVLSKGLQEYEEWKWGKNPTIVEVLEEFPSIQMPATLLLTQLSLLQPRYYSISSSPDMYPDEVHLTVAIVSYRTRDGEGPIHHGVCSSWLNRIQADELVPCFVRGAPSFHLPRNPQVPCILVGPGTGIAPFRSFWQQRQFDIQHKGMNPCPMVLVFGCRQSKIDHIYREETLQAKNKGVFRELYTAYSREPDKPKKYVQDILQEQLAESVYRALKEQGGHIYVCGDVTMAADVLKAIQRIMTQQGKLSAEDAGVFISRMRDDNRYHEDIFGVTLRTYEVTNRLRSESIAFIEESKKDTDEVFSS

As usually defined, the EC50 is the concentration needed to bring the measured effect to its halfway point. On to `CC1=C(C(=O)N(Cc2cc(=O)[nH]c3c(F)c(F)ccc23)c2cccc(Cl)c2)CNCC1`, for which the EC50 is 57 nM in data set [1]; 3400 nM at Cytochrome P450 3A4; 290 nM at Nitric oxide synthase 1; greater than 100000 nM on Cytochrome P450 1A2; 30000 nM at Cytochrome P450 2C19; 11 nM in data set [3]. In addition, in data set [2], the concentration at 6 h worked out at 63 ng/mL. The molecule further came in with an Activity in the data set on Mus musculus of 95%.
As for `CC(C)C(=O)N(Cc1cc(=O)[nH]c2c(F)cccc12)c1cccc(Cl)c1`, the EC50 in data set [1] was 2700 nM; at Cytochrome P450 3A4, 7600 nM; at Nitric oxide synthase 1 it was 2900 nM; at Cytochrome P450 1A2, greater than 100000 nM; on Cytochrome P450 2C19, 42000 nM; in data set [3], 160 nM. The molecule further yielded a concentration at 6 h in data set [2] of 21 ng/mL. In the data set on Mus musculus, this molecule gave an Activity of 6%.
In the case of `Cc1ncsc1C(=O)N(Cc1cc(=O)[nH]c2c(F)c(F)ccc12)c1cccc(Cl)c1`, the EC50 amounted to 32 nM in data set [1]; 4900 nM on Cytochrome P450 3A4; 120 nM on Nitric oxide synthase 1; 52000 nM on Cytochrome P450 1A2; 19000 nM at Cytochrome P450 2C19; 2 nM in data set [3]. This molecule gave a concentration at 6 h in data set [2] of 8 ng/mL. The molecule further came in with an Activity in the data set with Mus musculus of 62%.
With `Cn1cncc1C(=O)N(Cc1cc(=O)[nH]c2c(F)c(F)ccc12)c1cccc(Cl)c1`, the EC50 in data set [1] turned out to be 14 nM; on Cytochrome P450 3A4, 1400 nM; at Nitric oxide synthase 1, 70 nM; at Cytochrome P450 1A2, 95000 nM; at Cytochrome P450 2C19, 11000 nM; in data set [3], 3 nM. This molecule also showed a concentration at 6 h in data set [2] of 18 ng/mL. Besides, the Activity with Mus musculus is 95%.
As to `Cc1ncsc1C(=O)N(Cc1cc(=O)[nH]c2c(F)cccc12)c1cccc(Cl)c1`, the half-maximal effective concentration (EC50) is 120 nM in data set [1]; 7000 nM on Cytochrome P450 3A4; 2300 nM at Nitric oxide synthase 1; greater than 100000 nM at Cytochrome P450 1A2; 13000 nM at Cytochrome P450 2C19; 11 nM in data set [3]. Besides, the concentration at 6 h in data set [2] is 77 ng/mL. The Activity in the data set on Mus musculus came out at 90%.
In the case of `Cc1ncsc1C(=O)N(Cc1c[n+]([O-])cc2c(F)c(F)ccc12)c1cccc(Cl)c1`, the EC50 is 74 nM in data set [1]; 1800 nM at Cytochrome P450 3A4; 3200 nM at Nitric oxide synthase 1; greater than 100000 nM at Cytochrome P450 1A2; 93000 nM at Cytochrome P450 2C19; 19 nM in data set [3]. The concentration at 6 h in data set [2] was 20 ng/mL. The same molecule yielded an Activity with Mus musculus of 10%.

For the origin of these results see ChEMBL document CHEMBL1138485, “Discovery of inducible nitric oxide synthase (iNOS) inhibitor development candidate KD7332, part 1: Identification of a novel, potent, and selective series of quinolinone iNOS dimerization inhibitors that are orally active in rodent pain models” (J Med Chem, 2009).
